Myeloid diff MLP: induction of myeloid progenitor differentiation, primary screen, cell-based, flow cytometry, MLPCN library; ER-HoxA9 myeloid progenitors, lysozyme-GFP differentiation; 1% of 360,000 active; calls only at 10 µM;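 active means normalized GFP-positive differentiation at or above the plate's own cutoff, the solvent-only control mean plus 3 SD; inconclusive means no clear call, values can overlap the other calls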;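 further: cells exposed to compound for four days before flow analysis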
T cell modulator: modulators of CD8 T cell-vesicle binding, primary screen, mouse 2C CD8+ T cells, flow cytometry. 0.068% of 330,000 active. 2C CD8+ T cell-vesicle binding; active compounds read low. response (vesicle binding), % at 7 µM;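 active means response, share of CD8 T cells binding vesicles, and their 90th percentile fluorescence all below set limits, cut at about 80% in these data, passing the limit was not always enough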;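 further: values below 100% mean blocked vesicle binding to the CD8+ T cells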
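Assay system – 2C mouse CD8+ T cells · Also added – QL9-loaded Drosophila micro-vesicles · Timing – Cell–vesicle co-incubation 1.5 h at 37 °C, staining 20 min on ice · Signal – flow cytometry of vesicle-bound cells · Measure – percent CD8+ FL2 mean versus row control · Controls – Peptide-free naked vesicles (low) and QL9 vesicles with 0.7% DMSO vehicle (high)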
GAA850 FXN act: FXN promoter activators, primary screen, cell-based, luciferase luminescence, HEK293 lucGAA850. HEK293 lucGAA850 FXN promoter luciferase reporter, 24 h; percent of 10 µM SAHA response. activation, % at 6 µM. 0.56% of 360,000 active;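 active means activation above the average of all compounds screened plus 3 SD, cutoff fixed separately per campaign, cut at about 7.5% in these data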
NR2E3 ag-1: NR2E3 agonists in two-hybrid cells, primary screen, cell-based, luminescence, CHO-S, Gal4-NCOR/VP16-NR2E3; inhibition of corepressor binding, % at 3.98 µM; luciferase; 0.35% of 360,000 active; Photoreceptor-specific nuclear receptor (Homo sapiens), Q9Y5X4;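 active means inhibition above the mean of all tested compounds plus 3 SD, cut at about 70% in these data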;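 further: higher means lower luciferase signal from less NR2E3 corepressor binding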
Target sequence (Q9Y5X4 whole entry, looked up, the tested form may be a part): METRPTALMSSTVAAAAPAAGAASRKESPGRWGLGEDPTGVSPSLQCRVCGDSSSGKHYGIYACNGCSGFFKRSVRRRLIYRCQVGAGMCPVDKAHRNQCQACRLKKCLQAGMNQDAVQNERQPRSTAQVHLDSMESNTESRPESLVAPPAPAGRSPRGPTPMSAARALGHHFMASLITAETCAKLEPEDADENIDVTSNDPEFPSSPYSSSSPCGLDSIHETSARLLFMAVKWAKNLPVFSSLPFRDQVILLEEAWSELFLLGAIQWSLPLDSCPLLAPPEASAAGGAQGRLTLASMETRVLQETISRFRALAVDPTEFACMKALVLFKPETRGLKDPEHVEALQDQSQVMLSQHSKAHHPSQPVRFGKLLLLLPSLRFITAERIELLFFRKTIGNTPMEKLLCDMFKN
NR2E3 ag-2: inhibitors of NR2E3-RetCOR corepressor binding, primary screen, NR2E3 agonist project, biochemical, TR-FRET, GST-NR2E3, biotin-RetCOR; 1536-well; inhibition of corepressor binding, % at 4.78 µM; Photoreceptor-specific nuclear receptor (Homo sapiens), Q9Y5X4; 0.12% of 320,000 active; AID 2300, 2010;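 active means percent inhibition above the cutoff of mean plus 3 SD of all tested compounds, set per screening campaign, cut at about 20% in these data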
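Material: NR2E3–RetCOR corepressor complex | Quantity: 1.35 nM GST-tagged NR2E3 final | Schedule: 5 h at 4 °C | Replication: Singlicate compound wells | Reagent: RetCOR corepressor, biotinylated, 7 nM | Controls: Biotin wells as high control, 0.6% DMSO wells as low control | Signal: TR-FRET, Eu(K)-anti-GST donor, streptavidin-D2 acceptor, ex 340, em 617/671 nm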
Hits are given with their value; n = inactive; u = inconclusive; x = no result given; + = active, no number. Most compounds without a hit are left out; they make up all but 2% or so of the library.

SMILES	Myeloid diff MLP	T cell modulator	GAA850 FXN act	NR2E3 ag-1	NR2E3 ag-2
Cc1ccc(NCc2nnc(SCC(=O)NNC(=O)Cc3ccccc3)n2C)cc1	+	n	n	n	n
CC(/C=N/NC(=O)c1cc(-c2ccc(C)o2)[nH]n1)=C\c1ccccc1	n	n	n	n	n
O=C(NC1CCN(Cc2ccccc2)CC1)c1ccc(Cn2c(=S)[nH]c3ccc(N4CCOCC4)cc3c2=O)cc1	+	n	n	n	n
CSCCNC(=O)C1(C)CCN1C(=O)CCc1ccccc1 (stereo not given)	n	x	n	n	x
CC1(C(=O)Nc2cccnc2)Cc2c(-c3cccc(C(F)(F)F)c3)ccnc2O1 (stereo not given)	n	x	n	n	x
Cc1nc(NC(=O)c2ccc(Cl)cc2)sc1-c1csc(Nc2cccc(F)c2)n1	x	n	x	x	n
CC(=O)Nc1sc(/C(C#N)=C/c2ccc(Cl)c(Cl)c2)nc1-c1ccc(C)cc1	+	x	n	n	x
COc1ccc(NS(=O)(=O)c2cccc(NC(=O)c3ccc(S(=O)(=O)N4CCCCCC4)cc3)c2)cc1	n	n	n	83.2	n
O=[N+]([O-])c1cccn2cc(-c3ccc(Br)cc3)nc12	+	n	n	n	n
CCN(CC)c1ccc2cc(-c3nc4ccccc4[nH]3)c(=O)oc2c1	+	n	n	n	n
OCc1ccccc1SSc1ccccc1CO	n	n	n	n	n
CCN1C(=O)[C@H]2[C@H]3CN=C(SCc4ccc(C)cc4)N3[C@@](C)(C(=O)OC)[C@H]2C1=O	n	x	n	n	x
CCOC(=O)C1(C)CCN1C(=O)c1cncc(Br)c1 (stereo not given)	n	x	n	n	x
Cc1ccc(NC(=O)CNc2ccc(Cl)c(Cl)c2)cc1S(=O)(=O)N(C)C	n	n	n	n	n
O=C(NCCc1ccccn1)c1c(-c2ccsc2)sc2ccccc12	+	n	n	n	x
COc1ccc(/C=N/NC(=O)c2cccnc2)c(C(=O)O)c1OC	n	n	n	n	n
CCCN(CC(=O)Nc1ccc(F)c(F)c1F)C(=O)Cn1c(=O)cnc2ccccc21	+	n	n	n	n
Nc1nc(N)c2c(ccc3c2ccn3Cc2cccc([N+](=O)[O-])c2)n1	+	x	x	n	x
Cc1cc(C(=O)N/N=C/c2ccc([N+](=O)[O-])s2)c2ccccc2n1	+	n	n	n	n
O=C(CSc1nnc(-c2ccc(F)cc2)c2ccccc12)NCC1CCCO1 (stereo not given)	n	n	8.8	n	n
Cc1cnc(C(=O)OCC(=O)C23CC4CC(CC(C4)C2)C3)cn1	+	n	n	n	n
COC(=O)c1ccn(CC(=O)NC2CCCCC2)n1	+	n	n	n	n
FC(F)(F)c1ccc(C2[C@H]3CN(Cc4cccnc4)[C@H](c4ccccc4)C34CC2(c2cccnc2)C4)cc1 (stereo not given in full)	n	n	n	n	n
O=C(Nc1cccc(NC(=O)c2cccc(F)c2)n1)c1cccc(F)c1	n	n	n	n	n
CCCCCN1CC(=O)N2C(C)c3[nH]c4ccccc4c3C[C@H]2C1=O (stereo not given in full)	+	n	n	n	n
SMILES	Myeloid diff MLP	T cell modulator	GAA850 FXN act	NR2E3 ag-1	NR2E3 ag-2
O=S1(=O)N[C@@H](Cc2ccccc2)COc2cc(N3CCC[C@@H]3CO)ccc21	n	x	x	n	x
COc1ccc2noc3c2c1C(=O)c1ccccc1-3	+	n	n	n	n
c1ccc(-c2cn(-c3ccccc3)c3[n+]2CCS3)cc1	+	n	n	n	n
COc1ccc(S(=O)(=O)NCc2cccnc2)cc1OC	n	n	n	n	n
COc1ccc(CN2C(=NC(=O)C3CC3)SC3CS(=O)(=O)CC32)cc1OC (stereo not given)	+	n	n	n	n
CCCc1ccc(-c2ccc(-c3noc(-c4ccncc4)n3)cc2)nc1	n	n	n	n	n
O=C(c1ccc(Cl)c([N+](=O)[O-])c1)N(Cc1ccco1)C1CCS(=O)(=O)C1 (stereo not given)	+	n	n	n	n
Fc1ccccc1NC(=S)N1CCOCC1	n	n	n	n	n
CN(c1cc2c(c3c1ccn3C)C1CCC2O1)C1CCCCC1 (stereo not given)	n	x	x	n	x
COC(=O)c1cc(OC)c(OC)cc1NC(=O)c1c(-c2ccccc2)noc1C	+	n	n	n	n
N#Cc1ccc(-c2cccnc2)nc1SCC(=O)c1ccccc1	+	n	n	n	n
Cc1ccc(-c2nc(SCC(=O)NCC3CCCO3)c(-c3ccccc3)[nH]2)cc1 (stereo not given)	+	n	n	n	n
COc1cccc(/C=N/NC(=O)c2c(-c3ccccc3)noc2C)c1O	+	n	n	n	n
Cc1cccc(NC(=S)N(CCN(C)C)C(C)c2ccccn2)c1 (stereo not given)	+	n	n	n	n
CCc1ccc(-c2nc(SCC(=O)N(CCOC)c3c(N)n(Cc4ccccc4)c(=O)[nH]c3=O)n[nH]2)cc1	n	n	n	n	n
CCc1c(-c2ccc(Cl)cc2)ncn1Cc1cccc(-c2ccccc2)c1	n	x	x	x	x
COc1cc2c(cc1OC)-c1cc(Nc3cccc(C)c3)nc(=O)n1CC2	n	n	n	n	n
CC(C)(C)c1ccc(S(=O)(=O)N2CC(C(=O)O)Oc3ccc(Cl)cc32)cc1 (stereo not given)	n	n	n	n	n
CC1(c2ccc3c(c2)OCCO3)NC(=O)N(CC(=O)Nc2ccccc2SCC#N)C1=O (stereo not given)	+	n	n	n	n
COc1ccc(N2CCN(C(=O)c3ccc(CNS(=O)(=O)c4ccc(C)cc4)cc3)CC2)cc1	n	n	n	n	n
O=C(NCCO)Nc1ccc2nc(-c3ccco3)c(-c3ccco3)nc2c1	x	n	x	x	46.2
CCN(C(=O)COC(=O)c1cc([N+](=O)[O-])ccc1N1CCOCC1)c1ccccc1	n	n	n	n	n
O=C(COc1cccc(C(F)(F)F)c1)Nc1cccc(S(=O)(=O)NC2=NCCCCC2)c1	n	x	n	n	x
CCOc1ccccc1CNC(=O)CN1C(=O)CSc2ccc(S(=O)(=O)N3CCOCC3)cc21	n	n	n	n	n
CCSc1ccc2cc(OC)ccc2[n+]1CC	+	x	n	n	n
Cc1ccc2c(Cl)c(Cc3ccccc3)c(=S)[nH]c2n1	n	x	n	n	x
Cc1cc(C)c(NC(=O)C2CCCN2CCO)c(C)c1 (stereo not given)	+	n	n	n	n

Source: PubChem
